Source: PubChem
An excerpt weighted towards active compounds, which were near 1.4% of everything screened.
Rin1 Abl inh: inhibitors of Rin1-Abl protein binding, primary screen, biochemical, TR-FRET; inhibition, % at 7.35 µM; 360,000 tested, 0.4% active; AID 588664, 2011; in the data active means inhibition above about 5%, passing the limit was not always enough
UCH37 DUB inh: inhibitors of human UCH37 deubiquitinase, primary screen, biochemical, Ub-AMC cleavage, fluorescence. Ubiquitin carboxyl-terminal hydrolase isozyme L5 (Homo sapiens), Q9Y5K5. purified proteasome/UCH37. inhibition, % (concentration not given with the values). 330,000 tested, 0.33% active;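 active means mean inhibition over replicate wells above about 20%, limit read from the data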;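 further: 0% = compound-free wells with enzyme and 100% = wells lacking proteasome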
Target sequence (Q9Y5K5 whole entry, looked up): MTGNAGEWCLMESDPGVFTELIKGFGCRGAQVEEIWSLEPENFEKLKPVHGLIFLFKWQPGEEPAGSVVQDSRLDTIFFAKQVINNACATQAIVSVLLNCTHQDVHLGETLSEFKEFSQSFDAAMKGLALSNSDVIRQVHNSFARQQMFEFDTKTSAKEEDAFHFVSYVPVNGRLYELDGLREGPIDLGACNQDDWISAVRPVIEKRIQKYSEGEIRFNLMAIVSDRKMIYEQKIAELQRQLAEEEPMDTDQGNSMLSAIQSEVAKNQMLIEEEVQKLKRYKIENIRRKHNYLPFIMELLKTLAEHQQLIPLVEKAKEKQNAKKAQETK
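Reagent: Ub-AMC substrate; assay system: Proteasome-associated human UCH37 deubiquitinase; controls: no-proteasome and no-compound wells; read-out: % inhibition of Ub-AMC cleavage fluorescence; timing: 30 min preincubation with enzyme, 25 min cleavage at room temperature; signal: AMC fluorescence from Ub-AMC cleavage, excitation 355 nm, emission 460 nm; buffer or medium: Tris-HCl pH 7.4 plus ovalbumin, ATP-MgCl2, DTT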
TbMetRS inhib: T. brucei MetRS inhibitors, primary screen, biochemical, luminescence. methionyl-tRNA synthetase (Trypanosoma brucei brucei). purified T. brucei MetRS, ATP depletion, Kinase-Glo luminescence. inhibition, % at 11.9 µM. 360,000 tested, 0.4% active. AID 624268, 2012;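 active means inhibition above a per-plate cutoff of the control wells' mean inhibition plus 3 SD, cut at about 5.5% in these data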;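 further: 0% = DMSO wells median and 100% = median of wells with control inhibitor compound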
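Material – parasite MetRS enzyme · Medium – HEPES-MgCl2-KCl buffer plus DTT, spermine, BSA, pyrophosphatase · Reagent – ATP, methionine and E. coli bulk tRNA substrates · Times – 15 min enzyme-compound preincubation, 2 h reaction, 10 min detection, 25 °C · Measured by – luminescence of leftover ATP · Evaluation – percent inhibition relative to median high and low control wells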
ATG4B inhibitor: ATG4B protease inhibitors, primary screen, biochemical, fluorescence, uHTS; inhibition, % at 8.33 µM; Cysteine protease ATG4B (Homo sapiens), Q9Y4P1; 340,000 tested, 0.51% active; ATG4B cleavage of LC3-PLA2, NBD-HPC fluorescence, 1 h; in the data active means inhibition above about 40%
Target sequence (Q9Y4P1 whole entry, looked up): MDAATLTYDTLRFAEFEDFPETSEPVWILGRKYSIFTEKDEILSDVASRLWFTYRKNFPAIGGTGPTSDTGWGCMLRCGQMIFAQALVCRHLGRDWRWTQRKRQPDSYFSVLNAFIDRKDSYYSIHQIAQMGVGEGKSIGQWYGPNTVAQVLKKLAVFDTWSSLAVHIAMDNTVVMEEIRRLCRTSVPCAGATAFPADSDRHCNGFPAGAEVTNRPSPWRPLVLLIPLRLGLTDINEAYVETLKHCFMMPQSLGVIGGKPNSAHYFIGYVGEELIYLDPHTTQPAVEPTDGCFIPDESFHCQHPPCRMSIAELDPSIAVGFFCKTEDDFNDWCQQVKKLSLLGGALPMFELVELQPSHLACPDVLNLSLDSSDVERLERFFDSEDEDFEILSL
TbMetRS confirm: T. brucei MetRS inhibitors, confirmation, biochemical, luminescence; shares compounds with TbMetRS inhib; T. brucei MetRS enzyme, luminescence (ATP depletion); inhibition, % at 11.9 µM; 1,400 tested, 93% active; in the data active means inhibition above about 7%
Jurkat tox: Jurkat T cell cytotoxicity, cytotoxicity control for T. brucei MetRS inhibitor project, luminescence, high throughput | shares compounds with TbMetRS inhib | Jurkat cells viability, ATP luminescence | inhibition, % at 8.3 µM | 1,400 tested, 12% active | AID 624413, 2012; in the data active means inhibition above about 15%;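 further: 0% = vehicle and 100% = reference inhibitor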
Tb MetRS inh FP: T. brucei MetRS inhibitors, orthogonal assay for T. brucei MetRS inhibitor project, biochemical, fluorescence polarization; AID 651607, 2012; shares compounds with TbMetRS inhib; inhibition, % at 11.9 µM; 1,400 tested, 44% active; purified T. brucei MetRS; in the data active means inhibition above about 17%;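 further: 0% = vehicle wells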
* hit, by the source's call; / = not tested or not shown; ! = not confirmed by another sample.

SMILES | Rin1 Abl inh | UCH37 DUB inh | TbMetRS inhib | ATG4B inhibitor | TbMetRS confirm | Jurkat tox | Tb MetRS inh FP
O=C(N[C@@H](Cc1ccc(Br)cc1)C(=O)O)OCC1c2ccccc2-c2ccccc21 | 2.0 | 4.0 | -0.3 | 29.6 | / | / | /
O=C(CN1C2=NCCCN2c2ccccc21)c1ccc(Cl)cc1Cl | -1.1 | 3.6 | 12.0* | -6.5 | 27.8* | 11.5 | 12.6
OC(CNc1ccccc1)COc1ccc(OCC(O)CNc2ccccc2)cc1 (stereo not given) | -5.2 | 3.0 | -1.1 | -17.8 | / | / | /
Cc1cc(NC(=O)CSc2nnc(-c3ccc(Br)o3)n2Cc2ccccc2)no1 | -1.9 | -7.3 | -0.6 | -0.8 | / | / | /
CC(=O)Nc1nn(C)c2nc3cc(C)ccc3cc12 | -3.7 | -12.1 | -0.3 | -8.5 | / | / | /
O=C(NCc1cc(Cl)cc(Cl)c1)c1ccc2nc(COCCO)[nH]c2c1 | -3.4 | / | 20.9* | / | 55.3* | -8.2 | 30.4*
O=C(NC(Cc1c[nH]c2ccccc12)C(=O)Nc1ccc(OC(F)(F)F)cc1)c1cccs1 (stereo not given) | -1.2 | 1.2 | 0.3 | -8.2 | / | / | /
Brc1ccc(CN2CCN(Cc3c[nH]c4ccccc34)CC2)cc1 | 2.1 | 6.0 | 11.0* | -5.9 | 41.9* | 13.3 | 17.5*
O=C(N/N=C1\CC(c2ccccc2)Oc2ccccc21)c1cccnc1 (stereo not given) | -3.6 | / | -0.7 | -5.7 | / | / | /
CC(=O)c1cccc(NC(=O)C(C)N(C)CC(=O)Nc2ccc(Cl)cc2)c1 (stereo not given) | 0.3 | 2.2 | 35.0* | -0.3 | 52.7* | 6.2 | 24.8*
O=C(CNC(=O)C1COc2ccccc2O1)N/N=C/c1ccc(O)cc1O (stereo not given) | -0.6 | / | 11.7* | -10.3 | 35.7* | 51.9* | 17.5*
Cc1cccc(CCN=C(N)NS(=O)(=O)c2ccccc2)c1 | 1.6 | 0.9 | 6.2* | 1.7 | 14.4* | 6.2 | 5.0
Cc1ccccc1N(C(=O)c1snc(C(N)=O)c1N)C(C(=O)NCc1ccccc1)c1ccc(O)cc1 (stereo not given) | -0.3 | -87.6 | -0.3 | 7.6 | / | / | /
O=C(CN1C2=NCCCN2c2ccccc21)c1cccc(Br)c1 | 1.4 | 2.6 | 0.4 | 3.7 | / | / | /
O=C(NCc1ccc(Cl)cc1)Nc1ccc(F)cc1 | -1.1 | -2.7 | 0.0 | 8.0 | / | / | /
Clc1ccc2[nH]c3c(c2c1)CCc1cn[nH]c1-3 | 0.8 | 1.4 | 31.7* | -13.2 | 28.2* | 4.8 | 99.7*
COc1ccc(C(=O)/C=C/c2ccc(OC)cc2OC)c(O)c1 | 2.7 | 2.4 | 0.2 | -14.0 | / | / | /
NC(=NCCCCCCN=C(N)/N=C(\N)Nc1ccc(Cl)cc1)/N=C(\N)Nc1ccc(Cl)cc1 | -4.3 | 2.1 | 45.2*! | 16.3 | 53.4* | 30.6* | 50.6*
Cn1nc(C(F)(F)F)c(-c2ccc(F)cc2)c1NC(=O)Nc1ccc(F)cc1 | -0.6 | -1.6 | 9.4* | 0.2 | 21.2* | 6.0 | 14.4
COCCN=c1scc(-c2ccccc2)n1N=Cc1c[nH]c2ccccc12 | / | 6.5 | / | / | / | / | /
O=C(Nc1ccc(F)cc1)Nc1ccc(N2CCCC2)c(S(=O)(=O)Nc2ccccc2Cl)c1 | -1.6 | 4.3 | 11.3* | 34.5 | 26.6* | 66.6* | 44.4*
Oc1ccc(Br)cc1CNc1cnc2ccccc2c1 | 3.3 | -20.0 | 10.8* | 2.3 | 15.4* | 40.2* | 0.5
O=C(CCNS(=O)(=O)c1ccc(Br)s1)Nc1ccc(Cl)cc1 | 4.3 | 4.7 | 78.1* | -24.5 | 85.1* | 8.1 | 69.0*
CN(C)c1ccc(C=c2c3ccccc3n3c2cc(-c2ccccc2)[n+]3C)cc1 | -17.9 | / | -0.4 | 37.0 | / | / | /
Nc1nc(Nc2ccccc2)nc2ccccc12 | -0.3 | -2.3 | 19.0* | 14.5 | 30.7* | 19.6* | 17.5*
SMILES | Rin1 Abl inh | UCH37 DUB inh | TbMetRS inhib | ATG4B inhibitor | TbMetRS confirm | Jurkat tox | Tb MetRS inh FP
O=C(Cn1cncn1)NN=Cc1cccc(Cl)c1 | / | 6.7 | / | / | / | / | /
COc1ccc(Cl)cc1S(=O)(=O)N1CCC(C(=O)NCCC2=CCCCC2)CC1 | 0.3 | 1.7 | 0.2 | 2.2 | / | / | /
CCCNC(=O)CCC(NS(=O)(=O)c1ccc(C)cc1)C(=O)NCCC (stereo not given) | 0.3 | 3.2 | -1.5 | 1.6 | / | / | /
O=C(NNC(=O)c1ccc(-n2cncn2)c([N+](=O)[O-])c1)c1cccc(Cl)c1 | -0.9 | 6.0 | 35.3* | -4.9 | 59.2* | 5.8 | 31.2*
c1ccc2c3c([nH]c2c1)-c1[nH]ncc1CC3 | 1.5 | -14.1 | 16.1* | -17.1 | 19.3* | 2.5 | 22.0*
COc1ccc(Cn2nnnc2C(C(C)C)N(Cc2ccco2)Cc2cccs2)cc1 (stereo not given) | 2.4 | / | -0.8 | -1.9 | / | / | /
O=C(CN1CCSC1=NCc1ccccc1)c1ccc(Cl)cc1 | -2.3 | 0.2 | 19.2* | 8.4 | 43.1* | 12.1 | 18.5*
Cc1ccc(S(=O)(=O)N(CC(=O)N=Nc2c(O)[nH]c3ccccc23)c2cccc(C)c2)cc1 | -3.1 | 7.0 | -0.1 | -12.3 | / | / | /
COc1ccc([N+](=O)[O-])cc1NC(=O)C(C)N1CCN(C(=O)c2ccco2)CC1 (stereo not given) | 5.3 | 1.7 | 0.0 | 12.1 | / | / | /
CCCCn1cnc2c(c(-c3ccccc3)c(-c3ccccc3)n2Cc2ccco2)c1=N | 2.6 | 1.7 | -1.1 | 13.5 | / | / | /
CC(C)(C)c1[nH]nc2c1C(c1cccnc1)C(C#N)=C(N)O2 (stereo not given) | 2.4 | 3.0 | -0.2 | 4.6 | / | / | /
COc1ccc(OCC(O)CNC(=O)Nc2ccc(F)cc2)cc1 (stereo not given) | -1.5 | 1.9 | 5.7* | -5.7 | 17.6* | -6.4 | 15.1
O=C(NCc1nc2ccccc2[nH]1)C1=C[C@@H](c2csc3ccccc23)C[C@@H](OCc2ccc(CO)cc2)O1 | -0.6 | 1.6 | 41.4* | 1.5 | 82.3* | -0.6 | 49.9*
CC1CCN(S(=O)(=O)c2cccc(C(=O)NC3CCS(=O)(=O)C3)c2)CC1 (stereo not given) | -2.9 | / | 0.0 | / | / | / | /
CC(=O)Oc1ccc2c(=O)c(/C=N/c3cc(=O)[nH]c(=S)[nH]3)coc2c1 | 0.1 | / | 8.0* | -4.4 | 13.4* | 3.1 | 3.3
CC(OC(=O)CNC(=O)c1ccc(Cl)c([N+](=O)[O-])c1)C(=O)NC1CCCCC1C (stereo not given) | -0.2 | -1.3 | 7.2* | -3.0 | 26.1* | -1.2 | 12.8
CCOc1ccc(CCNS(=O)(=O)c2ccc3c(c2)NC(=O)CC(=O)N3)cc1OCC | 1.7 | 1.9 | -0.4 | -1.4 | / | / | /
